Calls of active or inactive are those of the source. The calls are words filed in the database; no cut-off is given here.
Columns and labels:
[1] = biological target: Amyloid-beta precursor protein (Homo sapiens) (UniProt P05067); experiment: Inhibition of amyloid beta (1 to 42) (unknown origin) aggregation assessed as increase in time of half-life of aggregation at 100 uM using compound dissolved in DMSO measured after 42 hrs by Thioflavin T fluorescence assay relative to control; parameters: scale not given: the % may be the effect or the level left
Sequence of Amyloid-beta precursor protein (Homo sapiens) (P05067 whole entry): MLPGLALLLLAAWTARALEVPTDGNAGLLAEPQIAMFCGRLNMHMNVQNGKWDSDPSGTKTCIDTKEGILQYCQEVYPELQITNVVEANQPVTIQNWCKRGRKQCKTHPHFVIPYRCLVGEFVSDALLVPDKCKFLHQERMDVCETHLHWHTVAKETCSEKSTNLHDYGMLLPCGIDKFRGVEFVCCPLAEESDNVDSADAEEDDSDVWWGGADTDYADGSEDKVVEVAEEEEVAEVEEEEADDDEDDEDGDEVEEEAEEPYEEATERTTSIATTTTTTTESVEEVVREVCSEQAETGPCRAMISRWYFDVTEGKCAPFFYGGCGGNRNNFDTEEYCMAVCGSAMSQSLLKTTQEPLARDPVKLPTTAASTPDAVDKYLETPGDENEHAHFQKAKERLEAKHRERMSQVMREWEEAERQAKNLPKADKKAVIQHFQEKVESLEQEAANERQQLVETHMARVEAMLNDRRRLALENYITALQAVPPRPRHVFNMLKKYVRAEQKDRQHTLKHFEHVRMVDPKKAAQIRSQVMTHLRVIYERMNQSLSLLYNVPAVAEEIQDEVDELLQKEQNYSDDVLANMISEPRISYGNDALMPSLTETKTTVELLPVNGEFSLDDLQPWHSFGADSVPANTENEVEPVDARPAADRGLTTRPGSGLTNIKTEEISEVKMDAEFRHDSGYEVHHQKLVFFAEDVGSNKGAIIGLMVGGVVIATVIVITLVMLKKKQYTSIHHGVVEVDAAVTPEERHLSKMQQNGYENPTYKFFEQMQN
Method in brief: (§1)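 Aβ1-42 dissolved in 1% aqueous ammonia at 1 mM, diluted to 0.2 mM in 10 mM Tris-HCl, 100 mM NaCl pH 7.4 just before use. Final 10 µM peptide added to 40 µM ThT with compound (final DMSO 0.5% v/v), room temperature. Triplicate wells, ex/em 440/480 nm for 42 h, read 2–4 times on different days. t1/2 extension and plateau F reduction are computed as % of peptide-alone values.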

[2] = biological target: Amyloid-beta precursor protein (Homo sapiens) (UniProt P05067); experiment: Inhibition of amyloid beta (1 to 42) (unknown origin) aggregation assessed as reduction in intensity of fluorescence plateau of aggregation at 10 uM using compound dissolved in DMSO measured after 42 hrs by Thioflavin T fluorescence assay relative to control; parameters: scale not given: the % may be the effect or the level left; method in brief: as §1
[3] = biological target: Amyloid-beta precursor protein (Homo sapiens) (UniProt P05067); experiment: Inhibition of amyloid beta (1 to 42) (unknown origin) aggregation assessed as reduction in intensity of fluorescence plateau of aggregation at 100 uM using compound dissolved in DMSO measured after 42 hrs by Thioflavin T fluorescence assay relative to control; parameters: scale not given: the % may be the effect or the level left; method in brief: as §1
[4] = biological target: Amyloid-beta precursor protein (Homo sapiens) (UniProt P05067); experiment: Inhibition of amyloid beta (1 to 42) (unknown origin) aggregation assessed as reduction in intensity of fluorescence plateau of aggregation at 100 uM using compound dissolved in water measured after 42 hrs by Thioflavin T fluorescence assay relative to control; parameters: scale not given: the % may be the effect or the level left
Method in brief: (§2)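 ThT kinetics of 10 µM Aβ1-42 (from 1 mM ammonia stock, diluted in 10 mM Tris-HCl, 100 mM NaCl, pH 7.4) with 40 µM ThT at room temperature. Compound is dissolved in water (0.5% v/v) rather than DMSO and used at 10:1 compound/peptide. Fluorescence 440/480 nm over 42 h. t1/2 and plateau F are expressed as % change versus peptide alone.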

[5] = biological target: Amyloid-beta precursor protein (Homo sapiens) (UniProt P05067); experiment: Inhibition of amyloid beta (1 to 42) (unknown origin) aggregation assessed as reduction in intensity of fluorescence plateau of aggregation at 1 uM using compound dissolved in DMSO measured after 42 hrs by Thioflavin T fluorescence assay relative to control; parameters: scale not given: the % may be the effect or the level left; method in brief: as §1
[6] = biological target: Amyloid-beta precursor protein (Homo sapiens) (UniProt P05067); experiment: Inhibition of amyloid beta (1 to 42) (unknown origin) aggregation assessed as increase in time of half-life of aggregation at 10 uM using compound dissolved in DMSO measured after 42 hrs by Thioflavin T fluorescence assay relative to control; parameters: scale not given: the % may be the effect or the level left; method in brief: as §1
[7] = biological target: Amyloid-beta precursor protein (Homo sapiens) (UniProt P05067); experiment: Inhibition of amyloid beta (1 to 42) (unknown origin) aggregation assessed as increase in time of half-life of aggregation at 100 uM using compound dissolved in water measured after 42 hrs by Thioflavin T fluorescence assay relative to control; parameters: scale not given: the % may be the effect or the level left; method in brief: as §2
[8] = biological target: Amyloid-beta precursor protein (Homo sapiens) (UniProt P05067); experiment: Inhibition of amyloid beta (1 to 42) (unknown origin) aggregation assessed as increase in time of half-life of aggregation at 1 uM using compound dissolved in DMSO measured after 42 hrs by Thioflavin T fluorescence assay relative to control; method in brief: as §1
[9] = biological target: Amyloid-beta precursor protein (Homo sapiens) (UniProt P05067); experiment: Inhibition of amyloid beta (1 to 42) (unknown origin) aggregation at 100 uM after 42 hrs by uranyl acetate staining based transmission electron microscopic method
Method in brief: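 Samples are prepared as for ThT: 10 µM Aβ1-42 in 10 mM Tris-HCl, 100 mM NaCl pH 7.4, ±100 µM compound, incubated 42 h. Aliquots adsorbed 2 min on 300-mesh carbon grids, washed, dried, negatively stained 45 s and imaged by TEM.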

[10] = biological target: Amyloid-beta precursor protein (Homo sapiens) (UniProt P05067); experiment: Inhibition of amyloid beta (1 to 42) (unknown origin) oligomerization assessed as amyloid beta monomer level at 100 uM after 12 hrs by capillary electrophoresis method (reference value: 0%); parameters: scale not given: the % may be the effect or the level left
Method in brief: (§3)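 Aβ1-42 reconstituted at 100 µM final in 20 mM phosphate pH 7.4 with 2.5% v/v DMSO (compound stock or control), compound at 10:1 ratio. Profiles taken at 0, 2, 6 and 12 h. CE in fused silica capillary, 80 mM phosphate pH 7.4, −30 kV, 20°C, UV 190 nm. Monomer peak area is related to that of peptide alone at 0 h.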

[11] = biological target: Amyloid-beta precursor protein (Homo sapiens) (UniProt P05067); experiment: Inhibition of amyloid beta (1 to 42) (unknown origin) aggregation at 1 to 100 uM treated immediately or 3 hrs after fibrillization kinetics by Thioflavin T fluorescence assay
Method in brief: (§4)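 Same ThT set-up (10 µM Aβ1-42, 40 µM ThT, Tris-HCl/NaCl pH 7.4, room temperature, 440/480 nm), except compound is added at the start of kinetics or 3, 19 or 44 h after it. Tested at 1:1 and 10:1 compound/peptide ratios.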

[12] = biological target: Amyloid-beta precursor protein (Homo sapiens) (UniProt P05067); experiment: Inhibition of amyloid beta (1 to 42) (unknown origin) aggregation at 1 to 100 uM treated at 19 to 44 hrs after fibrillization kinetics by Thioflavin T fluorescence assay; method in brief: as §4
[13] = biological target: Amyloid-beta precursor protein (Homo sapiens) (UniProt P05067); experiment: Inhibition of amyloid beta (1 to 42) (unknown origin) oligomerization assessed as amyloid beta monomer level at 100 uM after 6 hrs by capillary electrophoresis method (reference value: 4%); parameters: scale not given: the % may be the effect or the level left; method in brief: as §3
[14] = biological target: Amyloid-beta precursor protein (Homo sapiens) (UniProt P05067); experiment: Inhibition of amyloid beta (1 to 42) (unknown origin) oligomerization assessed as increase in amyloid beta monomer level at 100 uM up to 2 hrs by capillary electrophoresis method; method in brief: as §3

Compound | Activity [1] | Activity [2] | Activity [3] | Activity [4] [%] | Activity [5] | Activity [6] | Activity [7] [%] | Activity [8] | inhibition [9] | Activity [10] [%] | inhibition [11] | inhibition [12] | Activity [13] [%] | inhibition [14]
COc1ccc(NC(C)=O)cc1C(=O)NNC(=O)[C@H](CCCCN)NC(=O)[C@@H]1CCCN1[C@@H]1CN(C(=O)[C@@H](NC(=O)[C@H](C)NC(=O)[C@@H](N)C(C)C)C(C)C)CC[C@H]1NS(=O)(=O)c1ccc(C)cc1 | 30% | inactive | 32% | 35 | inactive | inactive | 58 | inactive | – | – | – | – | – | –
COc1ccc(NC(C)=O)cc1C(=O)NNC(=O)[C@H](CCCCN)NC(=O)[C@@H]1CCCN1[C@@H]1CN(C(=O)[C@@H](NC(=O)[C@H](C)NC(=O)OC(C)(C)C)C(C)C)CC[C@H]1NS(=O)(=O)c1ccc(C)cc1 | 59% | inactive | inactive | – | – | 23% | – | – | – | – | – | – | – | –
COc1ccc(NC(C)=O)cc1C(=O)NNC(=O)[C@H](CCCCN)NC(=O)[C@@H]1CCCN1[C@@H]1CN(C(=O)[C@@H](NC(=O)[C@H](C)N)C(C)C)CC[C@H]1N | inactive | inactive | 18% | – | – | inactive | – | – | – | – | – | – | – | –
COc1ccc(NC(C)=O)cc1C(=O)NNC(=O)[C@H](CCCCN)NC(=O)[C@@H]1CCCN1[C@@H]1CN(C(=O)[C@@H](NC(=O)[C@H](C)N)C(C)C)CC[C@H]1NS(=O)(=O)c1ccc(N)cc1 | 56% | inactive | 54% | – | – | 27% | – | – | Active | – | – | – | – | –
COc1ccc(NC(C)=O)cc1C(=O)NNC(=O)[C@H](CCCCN)NC(=O)[C@@H]1CCCN1[C@@H]1CN(C(=O)[C@@H](NC(=O)[C@H](C)N)C(C)C)CC[C@H]1NC(=O)OC(C)(C)C | 29% | inactive | 43% | – | – | 13% | – | – | – | – | – | – | – | –
CSCC[C@H](NC(=O)[C@H](CC(C)C)NC(=O)CN)C(=O)N[C@H](C(=O)NCC(=O)N1CC[C@@H](NS(=O)(=O)c2ccc(C)cc2)[C@H](N2CCC[C@H]2C(=O)N[C@@H](CCCCN)C(=O)N[C@@H](CC(C)C)C(=O)N[C@H](C(=O)N[C@@H](Cc2ccccc2)C(=O)N[C@@H](Cc2ccccc2)C(N)=O)C(C)C)C1)C(C)C | inactive | 90% | 97% | – | – | inactive | – | – | – | – | – | – | – | –
COc1ccc(NC(C)=O)cc1C(=O)NNC(=O)[C@H](CCCCNC(=O)OCc1ccccc1)NC(=O)[C@@H]1CCCN1[C@@H]1CN(C(=O)[C@@H](NC(=O)[C@H](C)NC(=O)OC(C)(C)C)C(C)C)CC[C@H]1NS(=O)(=O)c1ccc(C)cc1 | inactive | inactive | inactive | – | – | inactive | – | – | – | – | – | – | – | –
COc1ccc(NC(C)=O)cc1C(=O)NNC(=O)[C@H](CCCCN)NC(=O)[C@@H]1CCCN1[C@@H]1CN(C(=O)[C@@H](NC(=O)[C@H](C)N)C(C)C)CC[C@H]1NS(=O)(=O)c1ccc(C)cc1 | 76% | 38% | 66% | 81 | 38% | 36% | 96 | inactive | Active | 31 | Active | inactive | 49 | inactive
COC(=O)[C@@H]1CCCN1[C@@H]1CNCC[C@H]1NS(=O)(=O)c1ccc(C)cc1 | inactive | inactive | 23% | – | – | inactive | – | – | – | – | – | – | – | –

— ChEMBL document CHEMBL4152277, “Structure-activity relationships of β-hairpin mimics as modulators of amyloid β-peptide aggregation” (Eur J Med Chem, 2018)
